# Activity calls are given as the source filed them.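 The calls were made as follows, unless noted: active = Her2 level under about 52% in both replicate screens, with viability over 70% of control (limit read from the data); inconclusive = Her2 under the limit in one screen only, or viability under 70%; inactive = Her2 level above the set limit.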
# What was measured:
# [1] = reducers of endogenous Her2 protein level, primary screen, SKBR3 breast tumor cells, AlphaScreen, ATP viability (AID 461); settings: 18-24 h, measured here: SKBR3 viability, ATP luminescence, at 10 µM;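 as to Her2 level: lower value means less Her2 protein in the cells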;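 as to viability: percent of carrier control wells set as 100% viability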
# [2] = molecular target: Receptor tyrosine-protein kinase erbB-2 (Homo sapiens) (UniProt P04626); test: as above; settings: 18-24 h, at 10 µM, stronger effect = lower value
# Sequence of Receptor tyrosine-protein kinase erbB-2 (Homo sapiens) (P04626 whole entry, looked up): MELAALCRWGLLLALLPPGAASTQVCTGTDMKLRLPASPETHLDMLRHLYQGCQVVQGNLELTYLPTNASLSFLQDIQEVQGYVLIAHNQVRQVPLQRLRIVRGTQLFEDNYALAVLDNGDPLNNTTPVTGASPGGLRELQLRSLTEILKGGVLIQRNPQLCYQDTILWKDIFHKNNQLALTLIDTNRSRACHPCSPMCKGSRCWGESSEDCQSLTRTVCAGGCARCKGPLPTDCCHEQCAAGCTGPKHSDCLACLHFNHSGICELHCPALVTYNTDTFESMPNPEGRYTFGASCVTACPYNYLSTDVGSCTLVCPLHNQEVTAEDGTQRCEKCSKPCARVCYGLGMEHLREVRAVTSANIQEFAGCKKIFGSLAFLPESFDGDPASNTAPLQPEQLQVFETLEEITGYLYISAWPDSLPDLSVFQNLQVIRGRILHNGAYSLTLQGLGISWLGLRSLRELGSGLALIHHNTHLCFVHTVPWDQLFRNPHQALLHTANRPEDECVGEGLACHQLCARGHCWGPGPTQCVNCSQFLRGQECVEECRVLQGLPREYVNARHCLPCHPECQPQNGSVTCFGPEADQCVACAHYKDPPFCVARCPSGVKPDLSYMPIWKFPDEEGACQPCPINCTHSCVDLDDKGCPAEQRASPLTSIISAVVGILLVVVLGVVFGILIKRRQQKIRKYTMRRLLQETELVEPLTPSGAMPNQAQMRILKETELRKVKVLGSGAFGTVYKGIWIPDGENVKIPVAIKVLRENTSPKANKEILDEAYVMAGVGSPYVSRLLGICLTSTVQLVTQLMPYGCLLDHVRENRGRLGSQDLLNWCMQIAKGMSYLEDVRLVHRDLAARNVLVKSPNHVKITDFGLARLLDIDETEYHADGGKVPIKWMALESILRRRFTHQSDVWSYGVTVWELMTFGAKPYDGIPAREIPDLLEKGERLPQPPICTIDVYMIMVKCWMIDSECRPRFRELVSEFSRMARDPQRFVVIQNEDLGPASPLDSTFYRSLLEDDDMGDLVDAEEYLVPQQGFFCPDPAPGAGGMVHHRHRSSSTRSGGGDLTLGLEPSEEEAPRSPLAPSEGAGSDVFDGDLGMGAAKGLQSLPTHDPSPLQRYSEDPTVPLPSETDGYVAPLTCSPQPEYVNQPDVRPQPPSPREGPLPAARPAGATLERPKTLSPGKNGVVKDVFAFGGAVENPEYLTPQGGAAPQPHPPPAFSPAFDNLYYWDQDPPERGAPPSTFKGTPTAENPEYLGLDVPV
# [3] = SK-BR-3 cell growth inhibitors, pilot screen, 24 h, human (AID 572;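 active = viability at or below 10% of carrier control in both of two separate runs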;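 also: compound exposure lasted between 18 and 24 h rather than exactly 24 h; 100% = carrier-treated control wells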); settings: SK-BR-3 viability, CellTiter-Glo luminescence, at 10 µM, stronger effect = lower value
# [4] = HUVEC growth inhibition – cell-based, human, primary screen (AID 575;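 active = viability at or below 30% in both replicate assays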;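 also: 100% = median of untreated cell wells with 0.1% DMSO on each plate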); settings: HUVEC proliferation, CellTiter-Glo luminescence, 72 h; at 10 µM; stronger effect = lower value
# Method in brief: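 Test system: HUVEC primary cells. Quantity: 1250 endothelial cells in each well. Dosing: single-point 10 µM, DMSO 0.1% final. Incubation: 72 h treatment at 37 °C. Measured by: CTG luminescence. Control set: DMSO cell controls and MePR drug controls. Plate: collagen-coated 384-well format.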
# [5] = growth inhibitors of H69AR lung tumor, primary screen, human, duplicate replicates (AID 580;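 active = viability at or under a set limit in both replicates, limit being median viability minus 3 SD, cut at about 48% in these data, passing the limit was not always enough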;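 also: 100% = mean luminescence of untreated wells and 0% = no signal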); settings: H69AR lung tumor cells viability, ATP luminescence, 72 h; at 10 µM; stronger effect = lower value
# [6] = reversal of MRP1-mediated doxorubicin resistance, pilot screen, H69AR cells, doxorubicin co-treatment (AID 601;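 active = viability loss from added drug above about 55%, and viability with drug at most 40%, in both replicates, limit read from the data, passing the limit was not always enough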); settings: CellTiter-Glo, 72 h, at 10 µM; for differential viability (reversal): stronger effect = higher value
# [7] = 384-well plate pilot, post-Golgi transport modulator project, inhibition of yeast transport mutant growth (AID 636; in the data active = inhibition above about 31%); settings: absorbance 615 nm, about 18 h, stronger effect = higher value
# [8] = growth suppression of yeast trafficking mutant, preliminary HTS, modulators of trafficking downstream of Golgi apparatus project, 1536-format plate, OD 615 nm (AID 637; in the data active = inhibition above about 30%); settings: yeast transport mutant growth, absorbance 615 nm, 18 h; stronger effect = higher value
# [9] = H69AR cells + 2 uM doxorubicin, measured here: viability with 2 uM doxorubicin, stronger effect = lower value
# [10] = H69AR cells, compound alone cytotoxicity
SMILES,viability [1],Her2 level [2],viability [3],viability [4],viability [5],differential viability (reversal) ([6]; H69AR cells + 2 uM doxorubicin),"viability [6, 9]","viability [6, 10]",inhibition [7],inhibition [8]
CN(C1CCS(=O)(=O)C1)S(=O)(=O)c1cccc2nsnc12 (stereo not given),104%,100% (inactive),104% (inactive),107% (inactive),107% (inactive),6.67% (inactive),100%,107%,-6.58% (inactive),-2.7% (inactive)
CCOC(=O)N1CCN(C(=O)Cn2ncn3nc(-c4cccs4)cc3c2=O)CC1,97%,136% (inactive),97% (inactive),111% (inactive),90.9% (inactive),-9.68% (inactive),101%,90.9%,1.71% (inactive),0.33% (inactive)
Cc1ccc(Cn2c(SCCN3CCCCC3)nc3c2c(=O)[nH]c(=O)n3C)cc1,94.5%,104% (inactive),94.5% (inactive),84.1% (inactive),81.7% (inactive),-3.14% (inactive),84.8%,81.7%,-7.6% (inactive),-6.83% (inactive)
Cc1ccc(NC(=O)CCC(=O)O)cc1F,106%,82.5% (inactive),106% (inactive),88.8% (inactive),104% (inactive),12.2% (inactive),91.8%,104%,-6.3% (inactive),-2.7% (inactive)
Cc1cc(=O)oc2cc(Oc3ncccn3)ccc12,98%,106% (inactive),98% (inactive),101% (inactive),83% (inactive),-6.5% (inactive),89.4%,83%,-8.4% (inactive),16.7% (inactive)
CN(CC(=O)Nc1nccs1)S(=O)(=O)c1ccc(F)cc1,82%,114% (inactive),82% (inactive),92.1% (inactive),95.2% (inactive),-7.69% (inactive),103%,95.2%,0.78% (inactive),-4.75% (inactive)
CCN(Cc1cc2cc(OC)ccc2[nH]c1=O)C(=O)Cc1ccc(OC)cc1,91%,87.5% (inactive),91% (inactive),96.5% (inactive),88.2% (inactive),6.29% (inactive),81.9%,88.2%,-0.66% (inactive),-3.44% (inactive)
CCOC(=O)CSc1nc2sc(C)c(C)c2c(=O)n1C,104%,69% (inactive),104% (inactive),85.4% (inactive),94.2% (inactive),9.32% (inactive),84.8%,94.2%,-2.34% (inactive),-0.17% (inactive)
Cc1ccc(Cn2c(C(=O)NCCCN3CCOCC3)cc3sccc32)cc1,84.5%,76.5% (inactive),84.5% (inactive),63.6% (inactive),77.6% (inactive),-3.47% (inactive),81.1%,77.6%,-3.16% (inactive),-1.27% (inactive)
c1ccc(CCn2nnnc2C(c2cccs2)N2CCOCC2)cc1 (stereo not given),102%,77.5% (inactive),102% (inactive),99.2% (inactive),107% (inactive),12.8% (inactive),94%,107%,-5.62% (inactive),-1.59% (inactive)
CCOC(=O)c1sc(NC(=O)C2CC=CCC2C(=O)O)nc1C (stereo not given),105%,92.5% (inactive),105% (inactive),100% (inactive),98.1% (inactive),1.07% (inactive),97.1%,98.1%,-1.04% (inactive),-1.64% (inactive)
Cn1c(=O)c2[nH]c(NCC3CCCO3)nc2n(-c2ccccc2)c1=O (stereo not given),94.5%,81% (inactive),94.5% (inactive),116% (inactive),102% (inactive),10.4% (inactive),91.5%,102%,-4.87% (inactive),3.67% (inactive)
CCSC1=NCN(CCCC(=O)O)CN1,118%,100% (inactive),118% (inactive),96.3% (inactive),99.9% (inactive),-1.83% (inactive),102%,99.9%,0.13% (inactive),-0.16% (inactive)
CC(=O)Nc1ccc(S(=O)(=O)NCc2cn3c(C)csc3n2)cc1,116%,106% (inactive),116% (inactive),107% (inactive),102% (inactive),20.4% (inactive),81.3%,102%,-8.31% (inactive),-3.02% (inactive)
CC1CCc2c(sc(N)c2C(N)=O)C1 (stereo not given),95.5%,81% (inactive),95.5% (inactive),86.7% (inactive),91.5% (inactive),6.62% (inactive),84.9%,91.5%,-0.26% (inactive),4.5% (inactive)
COc1ccc(N2CCN(c3ncnc4c3cnn4-c3ccc(C)cc3C)CC2)cc1,81%,72.5% (inactive),81% (inactive),87.1% (inactive),66.2% (inactive),46.8% (inactive),19.4%,66.2%,-1.58% (inactive),-1.29% (inactive)
O=C(COC(=O)c1cc(-c2ccco2)nc2ccccc12)NCc1ccc2c(c1)OCO2,97%,93% (inactive),97% (inactive),72.2% (inactive),96.8% (inactive),11.3% (inactive),85.5%,96.8%,-5.75% (inactive),-10.3% (inactive)
COCCn1c(C)cc(C(=O)COC(=O)CCN2C(=O)c3ccccc3C2=O)c1C,94.5%,98.5% (inactive),94.5% (inactive),97.9% (inactive),96.6% (inactive),5.55% (inactive),91.1%,96.6%,-5.33% (inactive),0.65% (inactive)
COc1cccc(CNc2nc3nc(C)c(Cl)c(C)n3n2)c1,86.5%,99.5% (inactive),86.5% (inactive),95.1% (inactive),83.6% (inactive),0.33% (inactive),83.3%,83.6%,-4.93% (inactive),-2.38% (inactive)
O=C(CN1CCN(Cc2ccc3c(c2)OCO3)CC1)Nc1ccc2c(c1)OCCO2,97%,89.5% (inactive),97% (inactive),93.8% (inactive),94.4% (inactive),16.4% (inactive),78%,94.4%,-2.43% (inactive),-1.27% (inactive)
Cc1c(NC(=O)C(C)OC(=O)COc2cccc3c2OC(C)(C)C3)c(=O)n(-c2ccccc2)n1C (stereo not given),112%,106% (inactive),112% (inactive),124% (inactive),92% (inactive),-1.3% (inactive),93.3%,92%,-4.47% (inactive),17.2% (inactive)
CCC(=O)Nc1ccc2nc(SCC(=O)N3CCCC3)sc2c1,97.5%,100% (inactive),97.5% (inactive),114% (inactive),94.1% (inactive),5.62% (inactive),88.5%,94.1%,2.67% (inactive),38.4% (active)
CCOc1ccc(OCC)c(NC(=O)CCCN2C(=O)c3cccnc3C2=O)c1,110%,128% (inactive),110% (inactive),110% (inactive),85.8% (inactive),-2.52% (inactive),88.3%,85.8%,0.81% (inactive),7.14% (inactive)
O=S(=O)(NC1=NCCC1)c1cccs1,106%,94% (inactive),106% (inactive),114% (inactive),107% (inactive),15.3% (inactive),91.2%,107%,-5.68% (inactive),-2.67% (inactive)
CCC1C(=O)N=C(SCC(=O)Nc2cccc3ccccc23)NC1=O (stereo not given),112%,100% (inactive),112% (inactive),106% (inactive),82.3% (inactive),-9.84% (inactive),92.1%,82.3%,-3.24% (inactive),0.63% (inactive)
CCCOC(=O)CSc1nc(N)c(C#N)c(CC)c1C#N,99.5%,116% (inactive),99.5% (inactive),105% (inactive),94.6% (inactive),0.73% (inactive),93.9%,94.6%,2% (inactive),0.16% (inactive)
